In ChEMBL document CHEMBL1148978, “Lignan derivatives and a norditerpene from the seeds of Vitex negundo” (J Nat Prod, 2004) one finds Activity data, which are given here for six compounds.

Experiment [1] has as its system Radical scavenging activity. The experiment is described as follows: Antioxidant activity assessed as DPPH radical scavenging activity at 0.02 mM. The class given is functional. The essentials: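 Sample in EtOH (0.02 mM final) added to 0.1 M acetate buffer pH 5.5 plus 0.5 mM DPPH in EtOH. Mixture stood 30 min at room temperature. Modified from a published DPPH method.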
For orientation: DPPH is a stable violet radical that fades when it is reduced.

Experiment [2] is described as follows: Antioxidant activity assessed as inhibition of lipid peroxidation at 0.5 mM after 5 days by ferric-thiocyanate method. The class given is functional. Put shortly: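 Linoleic acid peroxidation: 2.51% linoleic acid in EtOH mixed with 0.05 M phosphate buffer pH 7.0, EtOH and water. Sample added from 10 mM EtOH stock, 0.5 mM final. Capped vial kept in dark at 40 °C for 5 days. Aliquot diluted in 75% EtOH, ammonium thiocyanate and ferrous chloride in HCl added, A500 read after 3 min. Blank lacks compound.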

Calls of active or inactive are those of the source. The calls are words filed in the database; no cut-off is given here.

With `COc1cc([C@H]2c3cc(O)c(OC)cc3C=C(C=O)[C@@H]2CO)ccc1O`, the result in experiment [1] and in experiment [2] was Active.

As to `COc1cc(-c2c(O)c(C=O)cc3cc(OC)c(O)cc23)ccc1O`, the result in experiment [1] and in experiment [2] was Active.

`COc1cc(-c2c3c(cc4cc(OC)c(O)cc24)C(=O)OC3)ccc1O`: the outcome in experiment [1] and in experiment [2] was Active.

For the compound `COc1cc([C@H]2c3c(ccc(O)c3OC)C=C(C=O)[C@@H]2CO)ccc1O`, the outcome in experiment [1] and in experiment [2] was Active.

On to `COc1cc(-c2cc(C=O)cc3cc(OC)c(O)cc23)ccc1O`, for which the result in experiment [1] and in experiment [2] was Active.

On to `COc1cc(-c2c3c(cc4cc(OC)c(O)cc24)C(=O)NC3)ccc1O`, for which the outcome in experiment [1] and in experiment [2] was Active.
